The source of these data is ChEMBL document CHEMBL4339200, “Structure-based Discovery of Phenyl (3-Phenylpyrrolidin-3-yl)sulfones as Selective, Orally Active RORγt Inverse Agonists” (ACS Med Chem Lett, 2019).

For data set [1], the target named is T1, Oxysterols receptor LXR-beta (Homo sapiens, UniProt P55055).
T1 sequence (P55055 whole entry): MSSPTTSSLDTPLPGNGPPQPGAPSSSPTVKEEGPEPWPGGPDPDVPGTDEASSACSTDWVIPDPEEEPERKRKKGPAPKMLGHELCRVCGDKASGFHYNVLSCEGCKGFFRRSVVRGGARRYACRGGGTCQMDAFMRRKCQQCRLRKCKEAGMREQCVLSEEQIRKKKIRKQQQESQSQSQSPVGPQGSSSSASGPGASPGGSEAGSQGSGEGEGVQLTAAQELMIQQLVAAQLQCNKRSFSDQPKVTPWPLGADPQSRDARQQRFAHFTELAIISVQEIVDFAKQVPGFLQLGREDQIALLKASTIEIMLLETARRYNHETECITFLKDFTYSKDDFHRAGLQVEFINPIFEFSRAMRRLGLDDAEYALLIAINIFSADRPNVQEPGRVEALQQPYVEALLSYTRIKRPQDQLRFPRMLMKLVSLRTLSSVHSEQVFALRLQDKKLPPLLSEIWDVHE
Nature of the data set: Agonist activity at LXRbeta (unknown origin) expressed in African green monkey CV1 cells. It counts as cell-based.

The test system of data set [2] is Mus musculus. Nature of the data set: Inhibition of IL2/IL23-induced IL17F production in po bid dosed C57BL/6 mouse treated 30 mins prior to 24 hrs IL2 challenge followed by IL2/IL23 addition at 0,7 and 23 hrs measured after 7 hrs post last IL2/IL23 challenge. The format is functional, organism-based. Summed up:
(§1)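 Naive mice were challenged three times with IL-2 plus IL-23 (first at 0 and 7 h) and dosed orally bid at 5, 15 or 50 mg/kg. Serum cytokines were measured 7 h after the final IL-2/IL-23 administration. An anti-IL-23 antibody served as positive control.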

Another data set deals with T2, Cytochrome P450 2C8 (Homo sapiens, UniProt P10632).
T2 sequence (P10632 whole entry): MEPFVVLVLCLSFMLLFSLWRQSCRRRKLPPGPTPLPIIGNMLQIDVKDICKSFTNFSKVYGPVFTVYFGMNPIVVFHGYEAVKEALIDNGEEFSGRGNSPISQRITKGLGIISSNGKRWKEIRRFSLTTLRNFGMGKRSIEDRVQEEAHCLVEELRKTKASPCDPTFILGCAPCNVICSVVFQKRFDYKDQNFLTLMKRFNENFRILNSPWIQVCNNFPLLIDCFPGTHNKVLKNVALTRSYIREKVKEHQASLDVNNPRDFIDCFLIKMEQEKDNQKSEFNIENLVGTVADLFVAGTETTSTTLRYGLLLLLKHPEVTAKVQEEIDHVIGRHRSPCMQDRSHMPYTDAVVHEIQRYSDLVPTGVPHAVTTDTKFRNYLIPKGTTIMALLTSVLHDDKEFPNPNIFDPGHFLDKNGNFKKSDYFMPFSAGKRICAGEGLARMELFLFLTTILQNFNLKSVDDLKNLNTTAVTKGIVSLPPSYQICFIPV
Nature of the data set: Inhibition of CYP2C8 (unknown origin). It counts as ADME.

Another data set deals with Cytochrome P450 2C19 (Homo sapiens, UniProt P33261). The data set is described as follows: Inhibition of CYP2C19 (unknown origin). It counts as ADME.
The nature of data set [3]: Oral bioavailability in Balb/c mouse at 10 mg/kg. As to conditions: in vivo. The format is ADME, organism-based. The procedure, abridged:
(§2)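 Balb/c mice given a single intravenous dose of 2 mg/kg or an oral dose of 10 mg/kg. Plasma exposure was followed to derive Cmax, Tmax, AUC, t1/2, clearance, Vss and oral bioavailability (F).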

The target in data set [4] is T3, Nuclear receptor subfamily 1 group I member 2 (Homo sapiens, UniProt O75469).
T3 sequence (O75469 whole entry): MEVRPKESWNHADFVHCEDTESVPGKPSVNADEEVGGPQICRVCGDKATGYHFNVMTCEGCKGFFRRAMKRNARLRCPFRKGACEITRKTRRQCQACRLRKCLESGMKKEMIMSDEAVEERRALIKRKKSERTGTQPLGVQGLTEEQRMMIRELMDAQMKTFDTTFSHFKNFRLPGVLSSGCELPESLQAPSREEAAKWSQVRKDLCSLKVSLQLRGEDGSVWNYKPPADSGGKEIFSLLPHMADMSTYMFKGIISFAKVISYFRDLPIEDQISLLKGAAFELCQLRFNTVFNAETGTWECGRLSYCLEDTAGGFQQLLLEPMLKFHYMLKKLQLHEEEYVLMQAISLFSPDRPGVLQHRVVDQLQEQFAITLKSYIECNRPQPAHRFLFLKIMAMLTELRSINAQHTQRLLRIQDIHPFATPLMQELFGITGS
Nature of the data set: Transactivation of PXR in human HepG2 cells. It counts as ADME, cell-based.

Data set [5] is described as follows: Protein binding in human plasma assessed as unbound fraction. The format is ADME, cell-free.
Data set [6] in a line: Inhibition of CYP1B2 (unknown origin). It counts as ADME, Homo sapiens.
A short description of data set [7]: Volume of distribution at steady state in Balb/c mouse at 2 mg/kg, iv. As to conditions: in vivo, read-out: Vdss. It counts as ADME, organism-based. Summed up:
as §2

The nature of data set [8]: Half life in mouse liver microsomes. It counts as ADME, Microsome. On the technique in general: Liver microsomes are vesicles of endoplasmic reticulum, rich in cytochrome P450 enzymes.
The nature of data set [9]: Half life in Balb/c mouse at 2 mg/kg, iv. It counts as ADME, organism-based. As to conditions: in vivo. The procedure, abridged: as §2
The subject of data set [10] is Mus musculus. The data set is described as follows: Inhibition of IL2/IL23-induced IL6 production in po bid dosed C57BL/6 mouse treated 30 mins prior to 24 hrs IL2 challenge followed by IL2/IL23 addition at 0,7 and 23 hrs measured after 7 hrs post last IL2/IL23 challenge. It counts as functional, organism-based. Summed up:
as §1

A short description of data set [11]: Stability in mouse liver microsomes assessed as parent compound remaining after 10 mins. It counts as ADME, Microsome. As to conditions: read-out: Stability. Summed up:
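Rough stability screen: compound incubated with mouse liver microsomes for 10 min, reported as percentage of parent remaining.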

For a further data set, the target named is Cytochrome P450 3A4 (Homo sapiens, UniProt P08684). The data set is described as follows: Inhibition of CYP3A4 (unknown origin). The format is ADME.
Data set [12] can be described thus: AUC in Balb/c mouse at 2 mg/kg, iv. The format is ADME, organism-based. The conditions noted are these: in vivo. The procedure, abridged: as §2
In data set [13] the target is T4, Nuclear receptor ROR-alpha (Homo sapiens) (UniProt P35398).
T4 sequence (whole entry): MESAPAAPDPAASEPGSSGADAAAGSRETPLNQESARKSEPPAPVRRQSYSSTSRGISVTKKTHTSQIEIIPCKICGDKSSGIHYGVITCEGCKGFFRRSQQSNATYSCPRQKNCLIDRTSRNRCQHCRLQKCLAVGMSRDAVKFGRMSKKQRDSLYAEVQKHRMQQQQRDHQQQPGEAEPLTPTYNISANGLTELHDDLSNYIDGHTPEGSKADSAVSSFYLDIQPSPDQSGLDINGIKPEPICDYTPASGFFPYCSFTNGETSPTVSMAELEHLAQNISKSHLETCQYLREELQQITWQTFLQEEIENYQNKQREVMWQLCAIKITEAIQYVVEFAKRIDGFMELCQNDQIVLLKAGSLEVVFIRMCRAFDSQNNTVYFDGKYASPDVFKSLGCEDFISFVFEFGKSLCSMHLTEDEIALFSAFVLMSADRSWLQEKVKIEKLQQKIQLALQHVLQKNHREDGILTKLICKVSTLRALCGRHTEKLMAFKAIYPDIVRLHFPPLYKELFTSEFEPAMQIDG
Nature of the data set: Inverse agonist activity at GAL4-fused RORalpha LBD (272 to 556 residues) (unknown origin) expressed in human Jurkat cells measured after 18 hrs by native IL17 promoter driven steady-glo luciferase assay. It counts as cell-based.

The target of the next data set is Cytochrome P450 2C9 (Homo sapiens, UniProt P11712). The data set is described as follows: Inhibition of CYP2C9 (unknown origin). It counts as ADME.
The nature of data set [14]: Protein binding in mouse plasma assessed as unbound fraction. It counts as ADME, cell-free.

The source made the active and inactive calls. No cut-off for these calls is given here.

Chain of Cytochrome P450 2C19 (P33261 whole entry): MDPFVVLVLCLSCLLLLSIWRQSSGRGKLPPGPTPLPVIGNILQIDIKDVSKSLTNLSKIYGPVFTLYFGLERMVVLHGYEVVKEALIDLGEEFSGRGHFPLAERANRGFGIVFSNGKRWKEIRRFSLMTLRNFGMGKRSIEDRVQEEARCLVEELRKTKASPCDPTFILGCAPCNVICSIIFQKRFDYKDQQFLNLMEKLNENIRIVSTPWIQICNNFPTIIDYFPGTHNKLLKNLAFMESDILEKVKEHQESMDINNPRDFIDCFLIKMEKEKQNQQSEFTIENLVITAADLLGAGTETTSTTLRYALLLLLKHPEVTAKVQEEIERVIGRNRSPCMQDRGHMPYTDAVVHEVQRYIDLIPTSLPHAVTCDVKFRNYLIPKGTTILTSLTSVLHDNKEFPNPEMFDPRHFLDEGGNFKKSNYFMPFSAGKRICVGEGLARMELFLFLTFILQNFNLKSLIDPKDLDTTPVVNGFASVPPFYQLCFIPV
Chain of Cytochrome P450 3A4 (P08684 whole entry): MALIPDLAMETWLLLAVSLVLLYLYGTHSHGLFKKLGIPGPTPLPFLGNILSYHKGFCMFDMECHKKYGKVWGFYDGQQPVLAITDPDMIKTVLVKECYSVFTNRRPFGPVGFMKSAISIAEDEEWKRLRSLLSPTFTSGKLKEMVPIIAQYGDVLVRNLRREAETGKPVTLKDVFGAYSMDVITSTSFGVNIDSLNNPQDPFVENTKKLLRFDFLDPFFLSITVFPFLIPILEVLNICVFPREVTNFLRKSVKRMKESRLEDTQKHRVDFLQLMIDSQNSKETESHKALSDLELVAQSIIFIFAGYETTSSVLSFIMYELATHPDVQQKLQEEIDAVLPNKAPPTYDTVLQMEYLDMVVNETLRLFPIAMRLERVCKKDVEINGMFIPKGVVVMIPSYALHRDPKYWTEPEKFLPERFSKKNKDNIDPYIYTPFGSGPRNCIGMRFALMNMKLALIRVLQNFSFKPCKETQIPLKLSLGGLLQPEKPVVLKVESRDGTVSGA
Chain of Cytochrome P450 2C9 (P11712 whole entry): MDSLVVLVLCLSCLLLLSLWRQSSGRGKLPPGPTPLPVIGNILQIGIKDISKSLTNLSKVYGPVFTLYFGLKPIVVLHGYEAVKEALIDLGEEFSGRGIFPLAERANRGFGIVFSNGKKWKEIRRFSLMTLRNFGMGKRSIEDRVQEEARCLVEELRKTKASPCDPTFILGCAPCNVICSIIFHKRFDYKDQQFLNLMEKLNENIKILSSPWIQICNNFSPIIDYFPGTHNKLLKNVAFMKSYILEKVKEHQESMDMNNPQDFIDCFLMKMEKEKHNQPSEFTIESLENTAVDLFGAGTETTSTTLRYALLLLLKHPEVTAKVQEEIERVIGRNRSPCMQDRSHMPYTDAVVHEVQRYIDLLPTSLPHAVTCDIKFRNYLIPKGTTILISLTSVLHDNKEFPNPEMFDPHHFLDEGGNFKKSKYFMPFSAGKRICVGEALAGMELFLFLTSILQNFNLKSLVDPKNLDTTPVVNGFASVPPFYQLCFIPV

For the compound `O=C(O)[C@H]1CC[C@H](C(=O)N2CC[C@](c3ccc(C(F)(C(F)(F)F)C(F)(F)F)cc3)(S(=O)(=O)c3ccc(F)cc3)C2)CC1`, the results for the EC50 in data set [1] and in data set [4] were more than 7.5 µM and more than 50 µM, respectively. Moreover, the inhibition entry in the data set with Mus musculus [2] and in the data set with Mus musculus [10] was “Dose-dependent effect” throughout. For the same compound, the IC50 (in general, the concentration that gives 50% inhibition) is 0.68 µM against Cytochrome P450 2C8; more than 20 µM on Cytochrome P450 2C19; more than 20 µM in data set [6]; more than 20 µM on Cytochrome P450 3A4; more than 20 µM at Cytochrome P450 2C9. In [3], the bioavailability (usually dose-corrected exposure relative to a reference, in per cent) worked out at 99%. Also, the figures for the unbound share (fraction unbound) in [5] and in data set [14] were 0.037 and 0.105, respectively. Besides, the Vd in [7] was 3.4 L/kg. The values for the half-life in data set [8] and in [9] were more than 2 h and 7.2 h, respectively. In addition, the remaining at 10 min in data set [11] came out at 86%. Besides, the AUC (as a rule, the area under the concentration-time curve, a measure of exposure) in data set [12] came to 7.4 µM·h. Further, the outcome in [13] was inactive.
